ChEMBL document CHEMBL1142211 (Antimicrob Agents Chemother, 2007)
≈ marks a conversion by molar mass, not a printed value. Calls of active or inactive are those of the source.

Assays:
[1] = tested on: Mycobacterium tuberculosis; assay: Antimicrobial activity against Mycobacterium tuberculosis H37Rv in 7H9 broth; format: functional
Summary of the method: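 Broth microdilution against H37Rv over 256 to 0.01 mg/liter. MIC is the lowest concentration with no visible turbidity.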

[2] = tested on: Mycobacterium tuberculosis; assay: Antimicrobial activity against Mycobacterium tuberculosis H37Rv infected in mouse J774A.1 macrophages; format: functional
Summary of the method: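 J774A.1 macrophages were infected with H37Rv (MOI 1:8, macrophage:bacilli) and exposed to drug at 32 to 0.5 mg/liter for 3 days. Intracellular MIC is the minimal concentration giving a static effect after 3 days. Efficacy is the log10 CFU/ml reduction over the assay period.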

[3] = tested on: Mycobacterium tuberculosis; assay: Antimicrobial activity against Mycobacterium tuberculosis […] on day 7; format: functional
Summary of the method: (§1)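 H37Rv broth cultures were incubated with a range of drug concentrations. Viable CFU were counted by plating on Middlebrook 7H11 agar after 1, 7 and 14 days. Bactericidal effect is calculated against the initial inoculum before drug addition, as the mean of triplicates.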

[4] = tested on: Mycobacterium tuberculosis; assay: Bactericidal activity in Mycobacterium tuberculosis H37Rv on day 1; format: functional, organism-based; summary of the method: as §1
[5] = tested on: Mycobacterium tuberculosis; assay: Bactericidal activity in Mycobacterium tuberculosis H37Rv on day 7; format: functional; summary of the method: as §1
[6] = tested on: Mycobacterium tuberculosis; assay: Bactericidal activity in Mycobacterium tuberculosis H37Rv on day 14; format: functional, organism-based; summary of the method: as §1
[7] = Cmax in BALB/c mouse at 6 to 400 mg/kg, po; format: ADME, organism-based; parameters: dose 6-400 mg/kg, route oral; conditions: in vivo
Summary of the method: (§2)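 Uninfected mice received single ascending oral gavage doses as suspensions in 0.25% (wt/vol) carboxymethylcellulose at 10 ml/kg. Plasma was taken by retro-orbital puncture from 0.08 to 50 h after dosing, with 3 animals per time point. Drug was measured by HPLC-UV or LCMS, and parameters were derived by noncompartmental analysis.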

[8] = AUC(0-infinity) in BALB/c mouse at 6 to 400 mg/kg, po; format: ADME, organism-based; parameters: dose 6-400 mg/kg, route oral; conditions: plasma; summary of the method: as §2
[9] = tested on: Mus musculus; assay: Drug level in Mycobacterium tuberculosis infected BALB/c mouse model at 38 to 19000 mg/kg, po; format: ADME, organism-based; parameters: dose 38-19000 mg/kg, route oral; conditions: in vivo
[10] = tested on: Mycobacterium tuberculosis; assay: Reduction of Mycobacterium tuberculosis H37Rv in orally dosed BALB/c mouse lung; format: functional
Summary of the method: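 BALB/c mice were infected by low-dose aerosol with H37Rv. Oral dosing started 4 weeks later and ran for 4 weeks (3 weeks for one agent), using fractionated regimens with 3 mice per regimen and saline controls. Lungs were homogenized 24 h after the end of treatment and plated on 7H11 agar with 10% ADC at 37°C in 5% CO2 for 3 weeks. The read-out is log10 CFU/lung.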

[11] = tested on: Plasma; assay: Fraction unbound ligand in mouse plasma at 0.01 to 10 mg/litre; format: ADME, cell-free
Summary of the method: (§3)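 Mouse plasma protein binding was measured by equilibrium dialysis across cellulose acetate membranes (12,000 to 14,000 MW cutoff). Drug was quantified by HPLC-UV or LCMS. Each concentration was run in duplicate and the mean reported.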

[12] = Cmax in BALB/c mouse at 37.5 to 2400 mg/kg, po; format: ADME, organism-based; parameters: dose 37.5-2400 mg/kg, route oral; conditions: in vivo; summary of the method: as §2
[13] = AUC(0-infinity) in BALB/c mouse at 37.5 to 2400 mg/kg, po; format: ADME, organism-based; parameters: dose 37.5-2400 mg/kg, route oral; conditions: plasma; summary of the method: as §2
[14] = Fraction unbound ligand in mouse plasma at 0.01 to 50 mg/litre; format: ADME, cell-free; summary of the method: as §3
[15] = Cmax in BALB/c mouse at 5 to 1000 mg/kg, po; format: ADME, organism-based; parameters: dose 5-1000 mg/kg, route oral; conditions: in vivo; summary of the method: as §2
[16] = AUC(0-infinity) in BALB/c mouse at 5 to 1000 mg/kg, po; format: ADME, organism-based; parameters: dose 5-1000 mg/kg, route oral; conditions: plasma; summary of the method: as §2
[17] = Half life in BALB/c mouse at 5 to 1000 mg/kg, po; format: ADME, organism-based; parameters: dose 5-1000 mg/kg, route oral; conditions: in vivo; summary of the method: as §2
[18] = Ratio of fraction AUC in Mycobacterium tuberculosis infected BALB/c mouse to MIC in Mycobacterium tuberculosis infected BALB/c mouse model at 31 to 50000 mg/kg, po; format: functional; conditions: dose mg/kg 31-50000
Summary of the method: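 Estimated from oral single-ascending-dose PK in uninfected BALB/c mice (gavage, 0.25% CMC suspension; plasma sampled 0.08–50 h, 3 mice/time point; HPLC-UV/LCMS). Total AUC0-∞ was made unbound using a protein-binding fit from mouse-plasma equilibrium dialysis, then divided by broth MIC over 576 h/24 h (SPX: 432 h/24 h). Values were interpolated from dose relationships for dose-fractionation regimens in aerosol-infected mice.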

[19] = tested on: Mycobacterium tuberculosis; assay: Ratio of fraction Cmax in Mycobacterium tuberculosis infected BALB/c mouse to MIC in Mycobacterium tuberculosis infected BALB/c mouse model at 31 to 50000 mg/kg, po; format: functional; conditions: dose mg/kg 31-50000
Summary of the method: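 Unbound peak plasma level was divided by broth MIC. […] It was converted to free drug by a Boltzman fit of equilibrium-dialysis mouse plasma binding. Values for the fractionated regimens given to aerosol-infected mice were estimated from the dose–fCmax/MIC relationship.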

[20] = tested on: Mus musculus; assay: Drug level in Mycobacterium tuberculosis infected BALB/c mouse model at 31 to 50000 mg/kg, po; format: ADME, organism-based; parameters: dose 31-50000 mg/kg, route oral; conditions: in vivo
[21] = Half life in BALB/c mouse at 37.5 to 2400 mg/kg, po; format: ADME, organism-based; parameters: dose 37.5-2400 mg/kg, route oral; conditions: in vivo
[22] = Ratio of fraction AUC in Mycobacterium tuberculosis infected BALB/c mouse to MIC in Mycobacterium tuberculosis infected BALB/c mouse model at 225 to 115000 mg/kg, po; format: ADME, organism-based; parameters: dose 225-115000 mg/kg, route oral; conditions: in vivo
Summary of the method: (§4)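 Free Cmax and free AUC were derived from single-dose mouse plasma PK after conversion to unbound concentrations using each agent's binding equation, then divided by the broth MIC. Values for the fractionation regimens were estimated from the dose relationship.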

[23] = Ratio of fraction Cmax in Mycobacterium tuberculosis infected BALB/c mouse to MIC in Mycobacterium tuberculosis infected BALB/c mouse model at 225 to 115000 mg/kg, po; format: ADME, organism-based; parameters: dose 225-115000 mg/kg, route oral; conditions: in vivo; summary of the method: as §4
[24] = tested on: Mus musculus; assay: Drug level in Mycobacterium tuberculosis infected BALB/c mouse model at 225 to 115000 mg/kg, po; format: ADME, organism-based; parameters: dose 225-115000 mg/kg, route oral; conditions: in vivo
[25] = Toxicity in Mycobacterium tuberculosis infected BALB/c mouse model at 225 to 115000 mg/kg, po; format: organism-based; parameters: dose 225-115000 mg/kg, route oral; conditions: in vivo

SMILES	MIC [1]	MIC [2]	log10CFU/ml [3]	Activity [4]	Activity [5]	Activity [6]	Log10 cfu [10]	Cmax [12]	AUC(0-inf) [13]	also measured
COc1c(N2C[C@@H]3CCCN[C@@H]3C2)c(F)cc2c(=O)c(C(=O)O)cn(C3CC3)c12 [MOXIFLOXACIN]	0.5 µg/mL (≈ 1.25 µM)	1 µg/mL (≈ 2.49 µM)	3	Active	Active	Active	3.2			Cmax [7]: 380 ng/mL; AUC(0-inf) [8]: 25000 ng·h/mL; T>MIC [9]: 0%; Fu [11]: 0.077
O=C(O)c1cn(C2CC2)c2cc(N3CCNCC3)c(F)cc2c1=O [CIPROFLOXACIN]	0.5 µg/mL (≈ 1.51 µM)	4 µg/mL (≈ 12.1 µM)	3	Active		Active		1200 ng/mL	29000 ng·h/mL	log10CFU/ml [5]: 3.2
C[C@@H]1CN(c2c(F)c(N)c3c(=O)c(C(=O)O)cn(C4CC4)c3c2F)C[C@H](C)N1 [SPARFLOXACIN]	0.1 µg/mL (≈ 0.255 µM)	2 µg/mL (≈ 5.1 µM)	3	Active	Active	Active	1.4			fraction unbound [14]: 0.26; Cmax [15]: 750 ng/mL; AUC(0-inf) [16]: 43000 ng·h/mL; half-life [17]: 9.8 h; RatioAUC/MIC [18]: 3; Ratio [19]: 4; T>MIC [20]: 10%
CC1COc2c(N3CCN(C)CC3)c(F)cc3c(=O)c(C(=O)O)cn1c23 (configuration not stated) [OFLOXACIN]	0.5 µg/mL (≈ 1.38 µM)	2 µg/mL (≈ 5.53 µM)	3	Active	Active	Active	1.5	1700 ng/mL	29000 ng·h/mL	half-life [21]: 4.93 h; RatioAUC/MIC [22]: 2; Ratio [23]: 1; T>MIC [24]: 0%; LD50 [25]: 3000 mg/kg
